We go through 9 compounds from publication PMC3306454 (ACS Chemical Biology, 2012).

Several values for one entry are separate records, joined by “and”; a condition that tells them apart may be missing. Equal values may be shown once. Entries after “also recorded” stand apart in the source; their conditions may differ.

The test system of data set [1] is RNA 1×1 nucleotide internal loops and fully paired RNA. The data set can be described thus: Competition dialysis, binding selectivity. Particulars: 1 µM ligand, 1.6 µM RNA, 24 h. The gist of the method: (§1)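 RNAs were run-off transcribed, carried internal loops in a GNRA-hairpin cassette with a fully paired control, and were PAGE-purified. They were folded by heating at 60 °C for 5 min, then slow cooling. Dialysis units with 1.6 μM RNA stood against 1 μM ligand in buffer (8 mM NaH2PO4, 185 mM NaCl, 1 mM EDTA, pH 7.2), stirred 200 rpm, 24 h, 20–22 °C. SDS was added (1% final); Ct was measured spectrophotometrically; Cb = Ct − Cf.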

For data set [2], the system named is RNA displaying 5’CAG/3’GAC motif. The data set can be described thus: Optical melting experiments. In kind it is binding. To be noted: for ΔTm (1 equiv.): one equivalent of ligand; for ΔTm (2 equiv.): two equivalents of ligand. The gist of the method:
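RNA in Affinity Buffer was denatured at 90 °C and cooled to 15 °C, with ligand at 1 or 2 equivalents. Absorbance at 260 nm was recorded against temperature at 1 °C/min. Tm was calculated as ΔH°×1000/ΔS° − 273.15.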

Another data set relates to r(CAG)12-MBNL1 complex. The data set can be described thus: TR-FRET assay, disruption of the r. In kind it is biochemical. In general terms: TR-FRET usually uses a lanthanide donor and a delayed reading to cut background.
For data set [3], the system named is HD patient-derived fibroblasts expressing r(CAG)69. The data set can be described thus: RT-PCR splicing assay in HD fibroblasts. The format is cell-based, Human. Particulars: for Effect on ATP2A1 splicing: initial screen, 100 µM, both cellular models. The gist of the method: (§2)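 Fibroblasts were grown in MEM with 10% FBS and nonessential amino acids. SK-N-MC cells, with or without stable r(CAG)74, were grown in DMEM with 10% FBS. At ~60% confluence they received test compound at 50–300 μM final (water for untreated) for 48 h. ~1 μg total RNA was reverse transcribed with random primers, followed by RT-PCR, 2% agarose and ethidium staining. Normal isoform fraction was the normal band over total; ≥6 experiments, two-tailed t test versus untreated.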

Data set [4] has as its system SK-N-MC neuroblastoma cells stably expressing r(CAG)74. The data set can be described thus: RT-PCR splicing assay in neuroblastoma. In kind it is cell-based, Human. In a few lines:
as §2

Data set [5] deals with normal neuroblastoma cell line / control cell lines that do not express r(CAG)exp. Kind of data set: RT-PCR splicing assay in control cell lines. In kind it is cell-based, Human. In a few lines: as §2
Data set [6] has as its system HD fibroblasts and neuroblastoma cellular models. The data set can be described thus: Cell morphology. Particulars: for Toxicity as assessed by cell morphology: initial screen, 100 µM, both cellular models. The format is cell-based, Human. The gist of the method: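 HD patient fibroblasts (r(CAG)69) and SK-N-MC neuroblastoma cells stably expressing r(CAG)74 were grown to ~60% confluence. Fresh medium with test compound was added: 100 μM for the screen, 50–300 μM for the dose series, water for untreated. Cells were kept 48 h, and microscopic images of cell morphology served as the toxicity estimate.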

In data set [7] the test system is nuclear r(CAG)exp foci in HD-derived fibroblasts. The data set can be described thus: FISH of nuclear r. In kind it is cell-based, Human. In a few lines: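 Fibroblasts (HD line GM04281: r(CAG)17 and r(CAG)69 HTT alleles) at ~60% confluence were given test compound at 50−300 μM final, or water, for 48 h. Cells were fixed in 4% PFA/PBS at 4 °C, prehybridized (30% formamide, 2X SSC, 10 min), and hybridized with a 5′-Cy3, LNA-modified (CTG)6-CA probe. Washes were at 45 °C then 37 °C, and foci were imaged by fluorescence microscopy.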

The target in data set [8] is RNA 5’CAG/3’GUC (fully paired RNA). Kind of data set: Fluorescence anisotropy direct binding assay. To be noted: read-out: Dissociation constant, 5’CAG/3’GUC. The gist of the method: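 The RNA was made by run-off transcription and PAGE-purified, then folded by heating at 60 °C. Anisotropy was read at ex 368 nm and em 500 nm. Kd came from a quadratic binding fit of anisotropy versus RNA concentration.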
In general terms: Fluorescence polarisation rises when a labelled molecule tumbles more slowly, as on binding a larger partner.

Data set [9] deals with RNA containing the 5’CAG/3’GAC motif. Kind of data set: Fluorescence anisotropy direct binding assay. To be noted: read-out: Dissociation constant, 5’CAG/3’GAC. The gist of the method: (§3)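 RNA was titrated into 50 nM fluorescent test compound in Affinity Buffer (20 mM HEPES pH 7.5, 5 mM KCl, 150 mM NaCl, 1 mM MgCl2), equilibrating 5 min between additions. Anisotropy was read at ex 368 / em 500 nm and plotted against RNA concentration. Kd came from a quadratic binding equation fit.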

For data set [10], the system named is RNA containing 5’CUG/3’GUC. The data set can be described thus: Fluorescence anisotropy direct binding assay. In a few lines: as §3
The subject of data set [11] is RNA containing 5’CGG/3’GGC. Kind of data set: Fluorescence anisotropy direct binding assay. The gist of the method:
as §3

Another data set has as its system RNA 5’CCG/3’GCG. Kind of data set: Fluorescence anisotropy direct binding assay. In a few lines:
as §3

The test system of the next data set is RNA 5’CAG/3’GCC. The data set can be described thus: Competition dialysis. In kind it is binding. Particulars: bound ligand relative to amount of RNA target. The gist of the method: as §1
The next data set deals with RNA 5’CAG/3’GAC. Kind of data set: Competition dialysis. In kind it is binding. Particulars: bound ligand relative to amount of RNA target. In a few lines: as §1
Setting [12] is: neuroblastoma cells expressing r(CAG)74, 48 h.

For `COc1ccc2nc3cc(Cl)ccc3c(N)c2c1` [ACMA, 9-amino-6-chloro-2-methoxy acridine], in [1], the “Binding preference among RNAs” value was “binds preferentially to the fully paired RNA and the RNA displaying 5’CCG/3’GCC”.

With `CN(C)c1ccc2cc3ccc(N(C)C)cc3nc2c1` [AO, Acridine Orange], the “Binding preference among RNAs” value in [1] was “little preference for binding to a fully paired RNA or any of the RNAs with 1×1 nucleotide internal loops”.

A word on the IC50: it is the midpoint of a concentration-inhibition curve. A lower IC50 goes with greater potency in that assay. For `N=C(N)Nc1ccc(OC(=O)c2ccc(NC(=N)N)cc2)cc1` [Compound D6, 4-guanidinophenyl 4-guanidinobenzoate], in data set [2], the “ΔTm (1 equiv.)” value turned out to be 3 °C and the “ΔTm (2 equiv.)” value turned out to be 9 °C. In addition, the “Fold more potent than the other compounds studied” value with r(CAG)12-MBNL1 complex (TR-FRET IC50) was “at least 20 fold”. Besides, the IC50 in the data set on r(CAG)12-MBNL1 complex (pre-formed r(CAG)12-MBNL1 complex, TR-FRET) was 3000 nM. The “Concentration giving statistically significant improvement of NCOR2 mis-splicing” value in data set [3] (HD fibroblasts, 48 h) is 100 to 300 µM and 50 to 300 µM. Besides, in data set [3], the “Effect on ATP2A1 splicing” value is reported as “most significantly improved ATP2A1 mis-splicing”. Besides, the “Effect on MAPT pre-mRNA splicing” value in data set [4] (neuroblastoma cell line expressing 74 r(CAG) repeats) is on record as “slightly worsens the splicing of the MAPT pre-mRNA toward the DM-like phenotype”. In addition, in [4] (setting [12]), the “Concentration giving statistically significant improvement of ATP2A1 splicing” value fell in the range of 100 to 300 µM and the “Concentration giving statistically significant improvement of NCOR2 splicing” value is 100 to 300 µM. Also, the “Effect on splicing of other tested transcripts” value in [5] (control cell lines that do not express toxic r(CAG)exp) was “does not affect the splicing”. Further, in [5] (normal neuroblastoma cell line), the “Effect on MAPT pre-mRNA splicing” value is given as “more pronounced effect”. Besides, in [6] (increasing concentration of D6), the “Effect on cell morphology” value is reported as “cell morphology is not affected”. For the same compound, the “Toxicity as assessed by cell morphology” value in data set [6] is on record as “least amount of toxicity”. Besides, the “Effect on nuclear r(CAG)exp foci” value in data set [7] is “does not disrupt the formation of nuclear r(CAG)^exp foci; also recorded: does not significantly affect the number or the intensity of nuclear r(CAG)^exp foci”.

`N=C(N)c1ccc(-c2cc3ccc(C(=N)N)cc3[nH]2)cc1` [DAPI, 4',6-diamidino-2-phenylindole]: the Kd in data set [8] was over 3000 nM; in [9], 220 ± 60 nM; in [10] (read-out: Dissociation constant, 5’CUG/3’GUC, direct binding assay) it was 550 ± 200 nM; in data set [11] (read-out: Dissociation constant, 5’CGG/3’GGC, direct binding assay), 500 ± 100 nM; at RNA 5’CCG/3’GCG (read-out: Dissociation constant, 5’CCG/3’GCG, direct binding assay) it was 990 ± 200 nM. Further, the “Fold weaker binding to 5’CUG/3’GUC than to 5’CAG/3’GAC” value in data set [10] (fluorescence anisotropy) is given as “approximately 2.5 fold”. Besides, in [11] (fluorescence anisotropy), the “Fold weaker binding to 5’CGG/3’GGC than to 5’CAG/3’GAC” value is given as “approximately 2.5 fold”. Further, in the data set with RNA 5’CCG/3’GCG (fluorescence anisotropy), the “Fold weaker binding to 5’CCG/3’GCC than to 5’CAG/3’GAC” value is recorded as ~ 5 fold. In addition, the “ΔTm (1 equiv.)” value in data set [2] was found to be 6 °C. The “ΔTm (2 equiv.)” value in data set [2] is 10 °C. For the same compound, the “Binding preference among RNAs” value in [1] was “preferentially binds to 5’CAG/3’GAC and 5’CAG/3’GCC”. In addition, in the data set with RNA 5’CAG/3’GCC, the “Binding stoichiometry to 5’CAG/3’GCC” value is recorded as “stoichiometric amounts”. For the same compound, in the data set on RNA 5’CAG/3’GAC, the “Binding stoichiometry to 5’CAG/3’GAC” value is reported as “stoichiometric amounts”. The “Effect on ATP2A1 splicing” value in data set [3] is “exacerbated splicing abnormalities of ATP2A1”. Moreover, in [6], the “Toxicity as assessed by cell morphology” value is “strongest morphological changes”.

Take `COc1cccc2c1C(=O)c1c(O)c3c(c(O)c1C2=O)C[C@@](O)(C(C)=O)C[C@@H]3O[C@H]1C[C@H](N)[C@H](O)[C@H](C)O1` [DNM, Daunomycin]: the “Binding preference among RNAs” value in data set [1] is recorded as “prefers to bind 5’CCG/3’GAC”.

For the compound `O=C1c2c(O)ccc(O)c2C(=O)c2c(NCCNCCO)ccc(NCCNCCO)c21` [MTX, Mitoxantrone], the “Binding preference among RNAs” value in data set [1] is given as “slight preference for 5’CCG/3’GAC while it discriminates against 5’CUG/3’GCC”.

For the compound `Cn1cc(NC(=O)c2cc(NC(=O)CN=C(N)N)cn2C)cc1C(=O)NCCC(=N)N` [NTSP, netropsin], in data set [1], the “Binding preference among RNAs” value is reported as “slight preference for 5’CCG/3’GUC”.

`CCN(CC)CCCC(C)Nc1c2ccc(Cl)cc2nc2ccc(OC)cc12` (stereo not drawn) [QNC, Quinacrine]: in data set [1], the “Binding preference among RNAs” value is reported as “prefers to bind 5’CAG/3’GCC”.

With `Nc1ccc2cc3ccc(N)cc3nc2c1` [proflavin, Proflavin], the “Binding preference among RNAs” value in [1] was “little preference for binding to a fully paired RNA or any of the RNAs with 1×1 nucleotide internal loops”.
